Source: PubChem BioAssay (The Scripps Research Institute Molecular Screening Center)
An excerpt weighted towards active compounds, which were near 4% of everything screened.
TAAR1 antag: antagonists of human TAAR1. AID 624466. actives 1.5% (n = 360,000). CHO RD-HGA16 TAAR1, Fluo-8 calcium fluorescence, antagonist. inhibition, % at 3 µM. Q96RJ0;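 active means inhibition above a per-plate cutoff, the mean inhibition of test compounds on that plate plus 3 SD, cut at about 49% in these data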;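 further: 0% = DMSO plus EC80 beta-PEA response and 100% = DMSO alone without agonist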
Target sequence (Q96RJ0 whole entry, looked up): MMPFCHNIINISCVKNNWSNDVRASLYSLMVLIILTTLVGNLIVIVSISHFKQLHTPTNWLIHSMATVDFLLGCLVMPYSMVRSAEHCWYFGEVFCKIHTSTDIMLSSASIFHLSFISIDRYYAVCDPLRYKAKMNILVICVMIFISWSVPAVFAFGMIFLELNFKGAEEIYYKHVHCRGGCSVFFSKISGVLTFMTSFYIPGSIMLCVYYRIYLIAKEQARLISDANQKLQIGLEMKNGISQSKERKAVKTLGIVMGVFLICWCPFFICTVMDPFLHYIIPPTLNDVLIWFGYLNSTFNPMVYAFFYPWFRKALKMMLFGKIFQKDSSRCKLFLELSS
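test system = CHO RD-HGA16 cells bearing hTAAR1 | replication = singlicate | controls = DMSO-only wells and EC80 β-PEA-stimulated wells | reagent = EC80 β-phenethylamine stimulus | read-out basis = percent inhibition of PEA-evoked calcium signal, max/basal emission ratio | schedule = seeding 17-24 h prior, 75-min 37 °C, 30-min RT dye loading | signal = kinetic Fluo-8 calcium fluorescence measurement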
OX1R antag-1: OX1R (human) antagonism; OX1R-expressing cells, FRET antagonist read-out; inhibition, % at 6.6 µM; actives 1.8% (n = 330,000); AID 485270; in the data active means inhibition mostly above about 38%, no sharp cut-off; inactive means mostly below about 40%;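 further: 0% = agonist challenge alone and 100% = reference antagonist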
OX1R antag-2: blocks the human orexin 1 receptor. inhibition, % at 5 µM. CHO/OX1R cells, Fluo-8 calcium fluorescence, orexin A. actives 0.43% (n = 330,000);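 active means inhibition above its plate's threshold, mean inhibition of all tested compounds on the plate plus 3 SD, cut at about 37% in these data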;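 further: 0% = orexin A challenge wells and 100% = SB-334867-A antagonist wells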
TAAR1 agonist: human TAAR1 agonism | actives 0.99% (n = 360,000) | Q96RJ0 | CHO RD-HGA16 TAAR1, Fluo-8 calcium fluorescence; vehicle wells 0%, saturating PEA agonist 100% | AID 624467 | activation, % at 3 µM;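 active means activation above the mean activation of all test compounds in the run plus 3 SD, cut at about 38% in these data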
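Assay system – CHO-derived RD-HGA16 cells with stable Gα16 and human TAAR1 · Compound dosing – one-point dosing at 3 µM (nominal) · Incubation – 17-24 h seeding, 75 min 37 °C dye, 30 min RT · Measured by – kinetic Fluo-8 calcium fluorescence · Control set – DMSO vehicle as 0%, PEA at EC100 as 100% · Repeats – single well for each compound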
CHO parental Ca: counter-screen: ATP calcium response change in parental CHO cells; inhibition, % at 5.6 µM; actives 0.63% (n = 330,000); parental CHO-K1, ATP-induced calcium, Fluo-8 fluorescence;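 active means inhibition above that plate's mean sample inhibition plus 3 SD, cut at about 26% in these data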;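 further: 0% = ATP-challenged DMSO wells and 100% = DMSO wells without ATP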
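Material: Parental CHO cells | Reagent: ATP | Compound dosing: Single nominal dose of 5.6 µM per compound | Detection: Intracellular calcium via Fluo-8 no-wash fluorescent dye | Read-out: % inhibition of ATP-induced calcium mobilization | Benchmarks: Low control ATP plus DMSO, high control DMSO only | Replicates: Singlicate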
TAAR1 ag conf: human TAAR1 agonism, confirmed; shares compounds with TAAR1 agonist; CHO RD-HGA16 TAAR1, Fluo-8 calcium fluorescence; scaled: DMSO 0%, maximal phenethylamine 100%; activation, % at 3 µM; actives 82% (n = 2,400); AID 651783;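 active means activation above a cutoff set at the run's mean compound activation plus 3 SD, cut at about 39% in these data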
Ga16 nonsel ag: nonselective agonism, TAAR1 counter-screen; shares compounds with TAAR1 agonist; AID 651787; activation, % at 3 µM; actives 50% (n = 2,400); CHO-Ga16 parental, Fluo-8 calcium fluorescence; normalized to maximal ATP response, DMSO zero;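 active means activation above the run cutoff, the mean activation over all tested wells plus 3 SD, cut at about 12% in these data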;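 further: 0% = DMSO wells and 100% = maximal ATP response on the peak over basal ratio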
TAAR1 desensitize: counter-screen for human TAAR1 agonists: agonists that desensitize TAAR1 | shares compounds with TAAR1 agonist | CHO RD-HGA16 hTAAR1, Fluo-8 calcium, beta-PEA response inhibition | inhibition, % at 3 µM | actives 46% (n = 2,400);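 active means inhibition above the run cutoff, the mean inhibition of all test compounds plus 3 SD, cut at about 49% in these data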;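 further: beta-PEA stimulus applied at its EC80; loss of beta-PEA calcium signal after compound pretreatment read as receptor desensitization; 0% = DMSO with beta-PEA at EC80 and 100% = DMSO alone without agonist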
Ga16 antag count: nonselective Ga16 antagonist in TAAR1 agonist counter-screen. shares compounds with TAAR1 agonist. CHO-Ga16 ATP-induced calcium, Fluo-8 fluorescence. inhibition, % at 3 µM. actives 39% (n = 2,400);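 active means inhibition above the plate's mean compound inhibition plus 3 SD, computed per plate, cut at about 22% in these data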;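 further: 0% = EC80 ATP with DMSO and 100% = DMSO wells without ATP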
* hit, by the source's call; . = no result shown.

SMILES | TAAR1 antag | OX1R antag-1 | OX1R antag-2 | TAAR1 agonist | CHO parental Ca | TAAR1 ag conf | Ga16 nonsel ag | TAAR1 desensitize | Ga16 antag count
COC(=O)[C@]12C[C@H](CC(=O)NCCc3ccccc3OC)C(=O)N(Cc3ccc4c(c3)OCO4)C1=C[C@H](COCc1ccccc1)O[C@@H]2C | . | . | . | . | . | . | 6 | . | 12
Cc1ccc(NCC(=O)NNC2=NCCC2)c(C)c1 | -10 | 16 | -13 | 2 | -11 | . | . | . | .
O=C(Nc1cccc2ccccc12)N1CCc2ccccc2C1 | 74* | 31 | -27 | 77* | -17 | 78* | 2 | 65* | 8
Cc1ccc(NC(=O)CCNS(=O)(=O)c2ccc3c(c2)CCC(=O)N3)c(Br)c1 | -36 | 1 | -29 | 5 | -18 | . | . | . | .
O=C(Cc1ccccc1)Nc1ccc(NC(=O)c2ccccc2)nc1 | 3 | 22 | -14 | 53* | -16 | 64* | 2 | 31 | 12
C[C@@H]1CCCCO[C@H](CN(C)C(=O)Cc2ccccc2)[C@@H](C)CN([C@H](C)CO)C(=O)c2cc(NC(=O)Nc3ccccc3)ccc2O1 | -2 | . | . | 1 | . | . | . | . | .
CCOc1ccc(-c2c(C(=O)N/N=C/c3ccc(OC(C)C)cc3)nnn2-c2nonc2N)cc1 | 6 | 56 | -29 | 116* | -19 | 118* | 75* | 46 | 37*
CCN(CC)c1ccc(/C=C2/SC(=O)N(C(C)C)C2=O)o1 | 54* | . | . | 73* | . | 69* | 73* | 64* | 68*
COCCCNC(=O)C[C@H]1C[C@@]2(C(=O)OC)C(=C[C@H](C(C)(C)C)O[C@@H]2C)N(CCC2=CCCCC2)C1=O | -7 | . | . | -2 | . | . | . | . | .
Cc1ccnc(NC(=O)Nc2ccc3c(c2)OCO3)c1 | 4 | 7 | -7 | 47* | -10 | 87* | 0 | 66* | 4
COc1ccccc1C(=O)N1CCC2CCN(C(=O)c3ccccc3)C2C1 (stereo not given) | -13 | . | . | 3 | . | . | . | . | .
COc1ccc(Cn2c3ccc(OC)cc3c3nc4ccccc4nc32)cc1 | -8 | 2 | 3 | 4 | -3 | . | . | . | .
Cc1ccc2c(c1)N(CC(=O)NCC(C)c1ccccc1)C(=O)c1cccnc1O2 (stereo not given) | 47 | 6 | -5 | 56* | -10 | 74* | 3 | 50* | 10
Cc1ccccc1-n1c(SC(C)C(=O)NCC2CCCO2)nnc1-c1ccncc1 (stereo not given) | -31 | . | . | 0 | . | . | . | . | .
Cc1cccc(N(CC(=O)NCc2ccc3c(c2)OCO3)C(=O)CCC(=O)Nc2ccccn2)c1 | 13 | 16 | -26 | 6 | -18 | . | . | . | .
COc1cc(C=NCC2OCCc3ccccc32)cc(OC)c1 (stereo not given) | . | 6 | -22 | . | -3 | . | 0 | . | 9
Fc1ccccc1N1CCN(C(c2cccs2)c2nnnn2CCc2ccccc2)CC1 (stereo not given) | 27 | 12 | -25 | 77* | 8 | 83* | 0 | 56* | 6
CC(O)[C@H]1CNCCN1CCc1cccc(F)c1 (stereo not given in full) | 5 | 5 | -5 | 74* | -5 | 67* | 0 | 10 | 6
c1ccc(C2(CN3CCNC[C@H]3Cc3cccc4ccccc34)CC2)cc1 | 2 | 20 | -23 | 44* | -22 | 47* | 19* | 24 | 26*
Cc1cc(NC(=O)CN2C(=O)NC(C)(c3ccc(OC(F)F)cc3)C2=O)no1 (stereo not given) | 40 | -3 | 0 | 83* | -7 | -4 | -2 | -8 | -1
Cn1cnnc1SCC(=O)n1c2ccccc2c2ccccc21 | -10 | 20 | -17 | 16 | -23 | . | . | . | .
CCCC(=O)NC(C)c1nc(-c2ccc(C)cc2)no1 (stereo not given) | 7 | 26 | -6 | 5 | 4 | . | . | . | .
COC(=O)c1sc(-c2ccc(Cl)cc2)cc1NC(=O)CSCC(=O)O | 2 | 5 | -2 | 10 | 5 | . | . | . | .
O=C(Cc1ccccc1)c1ccc(N2CCOCC2)cc1 | -15 | . | . | 2 | . | . | . | . | .
